This is a sample that favours compounds with a hit; in the whole collection about 3.4% have one here.
TRPML3 agonist = human mucolipin-3 channel agonism; Q8TDD5; HEK293 TRPML3-YFP, Fluo-8 calcium fluorescence; 100% = the carbachol control signal; activation, % at 3 µM; hit rate 0.29% among 220,000;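 active means activation above its plate's cutoff, the mean activation of the plate's test wells plus 3 SD, cut at about 12% in these data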;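 further: 0% = DMSO only wells and 100% = carbachol wells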
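Material: HEK293 cells stably carrying human TRPML3-YFP; compound dosing: single dose, 3 µM final nominal compound, 0.3% DMSO final; incubation: 1-h 37 °C dye load, 5-s basal, 120-s post-compound reads; technique: Fluo-8 intracellular calcium fluorescence, excitation 470-495 nm, emission 515-575 nm; read-out basis: percent activation from peak-to-basal fluorescence ratio, scaled between DMSO and carbachol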
GPR7 antag = human neuropeptides B/W receptor 1 antagonism; P48145; GPR7-expressing cells, fluorescence antagonist assay; inhibition, % at 4.4 µM; hit rate 1.1% among 290,000; in the data active means inhibition above about 16%, passing the limit was not always enough;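 further: cells stimulated with the agonist NPW; 0% = agonist with vehicle and 100% = vehicle without agonist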
TAAR1 antag = antagonists of human TAAR1; CHO RD-HGA16 TAAR1, Fluo-8 calcium fluorescence, antagonist; hit rate 1.5% among 360,000; inhibition, % at 3 µM; Q96RJ0;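 active means inhibition above a per-plate cutoff, the mean inhibition of test compounds on that plate plus 3 SD, cut at about 49% in these data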;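 further: 0% = DMSO plus EC80 beta-PEA response and 100% = DMSO alone without agonist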
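test system = CHO RD-HGA16 cells bearing hTAAR1 | replication = singlicate | controls = DMSO-only wells and EC80 β-PEA-stimulated wells | reagent = EC80 β-phenethylamine stimulus | read-out basis = percent inhibition of PEA-evoked calcium signal, max/basal emission ratio | schedule = seeding 17-24 h prior, 75-min 37 °C, 30-min RT dye loading | signal = kinetic Fluo-8 calcium fluorescence measurement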
TAAR1 ag = agonists of human TAAR1; Q96RJ0; CHO RD-HGA16 TAAR1, Fluo-8 calcium fluorescence; vehicle wells 0%, saturating PEA agonist 100%; activation, % at 3 µM; hit rate 0.99% among 360,000; AID 624467;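 active means activation above the mean activation of all test compounds in the run plus 3 SD, cut at about 38% in these data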
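test system = CHO RD-HGA16 cells carrying human TAAR1 plus Gα16 | schedule = 17-24 h seeding, 75 min 37 °C dye, 30 min RT | compound dosing = 3 µM single concentration | control set = DMSO and PEA EC100 | replicates = n 1 | signal = Fluo-8 fluorescence, 5 s baseline then 140 s kinetic read | measure = percent activation vs PEA EC100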
TRPN1 ag = zebrafish TRPN1 (NompC) channel agonism; HEK293 zebrafish TRPN1-YFP, Fluo-8 calcium fluorescence; 100% = response to 87 µM carbachol; activation, % at 3 µM; hit rate 0.18% among 220,000; AID 1424;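 active means activation above its plate's cutoff, the mean activation of test wells on that plate plus 3 SD, cut at about 19% in these data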;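 further: 0% = DMSO alone and 100% = 87 µM carbachol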
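Material: zebrafish TRPN1-YFP in HEK293 cells. Doses: one dose of 3 µM, 0.3% DMSO. Incubation: dye 1 h 37 °C plus 30 min RT. Measured by: intracellular calcium fluorescence with Fluo-8.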
LANA-H2B inh = blocks KSHV LANA binding to histone H2A/H2B; hit rate 0.6% among 320,000; AID 2629; inhibition, % (test concentration not listed); Q9QR71; cell-free LANA-H2A/H2B peptide, fluorescence polarization; in the data active means inhibition mostly above about 10%, no sharp cut-off; inactive means mostly below about 6.7%
TAAR1 ag confirm = confirmation of human TAAR1 agonists; CHO RD-HGA16 TAAR1, Fluo-8 calcium fluorescence; scaled: DMSO 0%, maximal phenethylamine 100%; activation, % at 3 µM; AID 651783; shares compounds with TAAR1 ag; hit rate 82% among 2,400;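 active means activation above a cutoff set at the run's mean compound activation plus 3 SD, cut at about 39% in these data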
Ga16 ag counter = counter-screen for TAAR1 agonists: nonselective agonists in parental cells. shares compounds with TAAR1 ag. CHO-Ga16 parental, Fluo-8 calcium fluorescence; normalized to maximal ATP response, DMSO zero. activation, % at 3 µM. hit rate 50% among 2,400. AID 651787;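 active means activation above the run cutoff, the mean activation over all tested wells plus 3 SD, cut at about 12% in these data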;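 further: 0% = DMSO wells and 100% = maximal ATP response on the peak over basal ratio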
TAAR1 desens = TAAR1 response desensitization, agonist counter-screen; shares compounds with TAAR1 ag; CHO RD-HGA16 hTAAR1, Fluo-8 calcium, beta-PEA response inhibition; inhibition, % at 3 µM; hit rate 46% among 2,400;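 active means inhibition above the run cutoff, the mean inhibition of all test compounds plus 3 SD, cut at about 49% in these data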;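 further: beta-PEA stimulus applied at its EC80; loss of beta-PEA calcium signal after compound pretreatment read as receptor desensitization; 0% = DMSO with beta-PEA at EC80 and 100% = DMSO alone without agonist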
Ga16 nonsel ant = nonselective Ga16 antagonist in TAAR1 agonist counter-screen | shares compounds with TAAR1 ag | CHO-Ga16 ATP-induced calcium, Fluo-8 fluorescence | inhibition, % at 3 µM | hit rate 39% among 2,400;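 active means inhibition above the plate's mean compound inhibition plus 3 SD, computed per plate, cut at about 22% in these data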;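 further: 0% = EC80 ATP with DMSO and 100% = DMSO wells without ATP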
Starred values were filed as active, the others as inactive.

O=C(CCN1Cc2ccccc2C1)c1ccc2c(c1)OCCO2 was read as TRPML3 agonist 1.2, GPR7 antag -5.4, TAAR1 antag 7.0, TAAR1 ag 38.2*, TRPN1 ag 0.5, LANA-H2B inh -0.3, TAAR1 ag confirm 67.8*, Ga16 ag counter 3.2, TAAR1 desens 12.8 and Ga16 nonsel ant 11.8.
Screening Cc1cccc(S(=O)Cc2ccc(C(=O)N3CCOCC3)o2)c1 (centres undefined) returned GPR7 antag -1.6, TAAR1 antag -22.7, TAAR1 ag 1.9 and LANA-H2B inh -4.2.
`COc1cc(/C=N/NC(=O)Nc2cccc3nsnc23)cc(OC)c1OC` gave TRPML3 agonist 0.5, GPR7 antag 3.1, TAAR1 antag 10.0, TAAR1 ag 5.7 and TRPN1 ag -0.1.
`Cc1cc(C(=O)CN2C(=O)C(=O)N(C3CCCC3)C2=O)c(C)n1CCc1ccccc1` gave TAAR1 antag 28.3, TAAR1 ag 48.6*, TAAR1 ag confirm 79.6*, Ga16 ag counter 0.9, TAAR1 desens 54.6* and Ga16 nonsel ant 15.3.
Screening O=C(CC(NCCc1ccccc1)C(=O)O)Nc1ccc(O)cc1 (centres undefined) returned TRPML3 agonist 0.5, GPR7 antag -5.6, TAAR1 antag 6.5, TAAR1 ag 50.1*, TRPN1 ag 1.3, LANA-H2B inh 2.7, TAAR1 ag confirm 90.6*, Ga16 ag counter 0.6, TAAR1 desens 73.9* and Ga16 nonsel ant 6.0.
For CC(C)n1cnc2c(NCc3ccccc3)cc(Cc3ccc(F)cc3)cc21 the results were TAAR1 antag 16.2, TAAR1 ag 47.1*, LANA-H2B inh 4.8, TAAR1 ag confirm 18.7, Ga16 ag counter 10.6, TAAR1 desens 25.3 and Ga16 nonsel ant 18.9.
For COc1cccc(CN2CCNC(=O)C2CC(=O)N2CCOc3ccccc3C2)c1OC (centres undefined) the results were TRPML3 agonist 0.5, GPR7 antag -12.7, TAAR1 antag -1.1, TAAR1 ag 66.2*, TRPN1 ag -0.9, LANA-H2B inh -1.2, TAAR1 ag confirm 72.7*, Ga16 ag counter 0.1, TAAR1 desens 24.3 and Ga16 nonsel ant 9.2.
Cc1cc(C)c2c(=O)n(CC(=O)NC3CCCC3)sc2n1 was read as TRPML3 agonist 1.2, GPR7 antag -9.2, TAAR1 antag 47.7, TAAR1 ag 57.1*, TRPN1 ag -0.1, LANA-H2B inh 0.4, TAAR1 ag confirm 62.4*, Ga16 ag counter 34.4*, TAAR1 desens 59.3* and Ga16 nonsel ant 39.1*.
CC(C)(C)c1ccc(OCCC(=O)OCC(=O)Nc2ccc(N3CCOCC3)cc2)cc1 was read as TAAR1 antag 20.4, TAAR1 ag 7.0 and LANA-H2B inh 3.3.
`CC(C)c1ccc(C(=O)Nc2ccc(S(=O)(=O)NC3=NCCCCC3)cc2)cc1` gave TAAR1 antag -4.7 and TAAR1 ag -1.2.
For CCCOc1cc(NCc2ccccc2)c2ncn(C(C)C)c2c1 the results were TAAR1 antag -0.8, TAAR1 ag 61.1*, LANA-H2B inh 0.6, TAAR1 ag confirm 41.1*, Ga16 ag counter 17.8*, TAAR1 desens 1.3 and Ga16 nonsel ant -1.8.
Screening OC[C@@H]1CN(Cc2ccc3c(c2)OCO3)C[C@H](n2cnc3c(N4CCCC4)ncnc32)O1 returned TAAR1 antag -15.8 and TAAR1 ag 1.7.
Screening CCOc1cc(CN2CCCC(N3CCc4ccccc4C3)C2)ccc1O (centres undefined) returned GPR7 antag 0.6, TAAR1 antag -5.2, TAAR1 ag 3.2 and LANA-H2B inh 1.8.

Source: PubChem (several laboratories)
